RGS4 act: potentiators or activators of RGS4; 310,000 compounds, 0.92% hits; B-score at 10 µM; HEK293 M3R/inducible RGS4, carbachol calcium flux Fluo4; hits give low values; AID 463111;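 active means B-score of the integrated calcium signal more than 4 SD below the library mean, with starting fluorescence not abnormally high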;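 further: negative B-score means reduced calcium response which marks RGS4 activation or potentiation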
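Material: Inducible-RGS4 HEK293 cells carrying M3 receptor; also added: carbachol at ECmax as muscarinic agonist stimulus; incubation: compound preincubation 20 min at room temperature before agonist; signal: Fluo4-AM (2 µM) calcium-flux fluorescence, kinetic read; measure: integrated calcium ratio converted to B score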
MrgX1 antag: blocks BAM8-22 activation of human MrgX1 receptor. Q96LB2. MRGX1-HEK293 calcium flux, Fluo-4, BAM8-22 antagonism; hits give low values. B-score at 10 µM. 310,000 compounds, 1.3% hits;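 active means calcium-response B-score plate-corrected more than 3 library SD below zero, starting fluorescence within 5 deviations, no agonist response on first addition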;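 further: peak minus trough fluorescence over baseline after final BAM8-22 challenge near maximal dose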
Target sequence (Q96LB2 whole entry, looked up): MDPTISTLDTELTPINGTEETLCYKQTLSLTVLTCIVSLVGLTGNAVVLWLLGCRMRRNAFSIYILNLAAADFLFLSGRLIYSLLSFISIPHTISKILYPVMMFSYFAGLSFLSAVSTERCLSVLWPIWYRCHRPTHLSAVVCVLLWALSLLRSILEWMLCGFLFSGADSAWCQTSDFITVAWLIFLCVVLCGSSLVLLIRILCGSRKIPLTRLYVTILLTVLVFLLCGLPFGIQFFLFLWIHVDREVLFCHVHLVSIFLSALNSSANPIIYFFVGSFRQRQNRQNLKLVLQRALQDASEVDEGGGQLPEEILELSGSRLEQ
PHOSPHO1 inh: inhibitors of human PHOSPHO1 phosphatase; Q8TCT1; recombinant PHOSPHO1, absorbance phosphatase assay; inhibition, % at 13.3 µM; 290,000 compounds, 1.1% hits; AID 1565; in the data active means inhibition above about 60%
RGS4 block: inhibitors of human RGS4; P49798; HEK293 M3R/RGS4 inducible, Fluo-4 calcium flux; hits give high values; triggered by carbachol at its EC20; B-score at 10 µM; 310,000 compounds, 0.45% hits;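 active means B-score, a plate-corrected calcium signal, over three deviations above library mean, with baseline fluorescence within five deviations of library mean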;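 further: RGS4 expression induced by doxycycline in cells with stable M3 receptor; B-score is computed from the integrated fluorescence ratio over baseline after carbachol; higher B-score means a larger calcium signal and so more RGS4 inhibition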
MrgX1 PAM: allosterically activates human MrgX1 receptor signaling. Q96LB2. MrgX1-HEK293, Fluo-4 calcium flux, FDSS; hits give high values. B-score at 10 µM. 310,000 compounds, 0.63% hits;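 active means plate-corrected calcium response at least 3 library SD above typical, normal starting fluorescence, not activating the receptor alone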;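 further: compound read alongside a low EC10 to EC30 dose of BAM8-22 agonist; peak minus trough fluorescence over baseline measured at the second addition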
MrgX1 agonist: activates human MrgX1 receptor signaling; 310,000 compounds, 0.44% hits; B-score at 10 µM; Q96LB2; AID 588627; MrgX1-HEK293 cells, Fluo-4 calcium fluorescence, agonist mode; hits give high values;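 active means calcium response B-score plate-corrected fluorescence ratio at least 3 library SD, with starting fluorescence B-score inside 5 SD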
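Material: MrgX1-expressing HEK293 cells; input: 15,000 cells per well; doses: test compound given as first of three sequential additions; schedule: overnight plating before 1 h dye loading; technique: Fluo-4 NW calcium-flux fluorescence, kinetic read; evaluation: baseline-normalised fluorescence change ratio, B-scored; control set: plate-wise positive and negative controls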
Numbers stand for hits; – = inactive; · = not tested or not shown. Shown are actives, neighbours in structure and some others; about 4.5% of the full set was active somewhere.

SMILES	RGS4 act	MrgX1 antag	PHOSPHO1 inh	RGS4 block	MrgX1 PAM	MrgX1 agonist
O=C(CCNc1n[nH]c(=O)[nH]c1=O)N/N=C\c1cccc(OCc2ccccc2)c1	–	–	–	–	–	–
C/C(=N/NC(=O)c1ccccc1O)c1ccc(N2C(=O)C3CCCCC3C2=O)cc1 (stereo not drawn)	–	-8	–	–	–	–
Oc1ccc(COCc2ccccc2)c2cccnc12	–	-5.57	–	–	–	–
Cc1cccc(N2C(=O)/C(=C/c3ccccn3)SC2=S)c1	–	–	–	–	–	–
COc1cccc(C(=O)C2CCCN(C(=O)CCC3=NNC(=O)CC3)C2)c1 (stereo not drawn)	–	–	–	–	–	–
Cc1nn(-c2ccccc2)c(C)c1NC(=O)COC(=O)c1ccc(Cl)c(N)c1	-7	–	·	–	–	–
O=C(CCS(=O)(=O)c1cccc2nsnc12)NC1CCCCC1	–	–	–	–	–	–
CC1=N/C(=C/c2ccc([N+](=O)[O-])cc2)C(=O)N1c1ccc(Cl)cc1Cl	–	–	–	–	15	–
O=C(CN1C(=O)NC2(CCCC2)C1=O)Nc1ccccc1	–	–	–	–	–	–
CCC(=O)Oc1ccc(C/C(=N\O)c2ccc(O)cc2O)o1	–	-4.6	–	–	–	–
Cc1ccc(S(=O)(=O)c2c(C)cc(C)nc2Oc2cccc(C(F)(F)F)c2)cc1	-8.2	–	–	–	–	–
COc1ccc(C)cc1Nc1n[n+](-c2ccccc2)c(-c2ccc(N(C)C)cc2)s1	–	–	–	–	–	33.6
O=C(CSc1ncn[nH]1)c1ccccc1	–	–	95	–	–	–
CC1=NN(C(=O)c2ccccc2F)C(O)(c2ccc(Cl)cc2)C1 (stereo not drawn)	–	–	–	–	–	–
O=C(c1cccs1)N1CCC(c2nc3c(nnn3Cc3c(Cl)cccc3Cl)c(=O)[nH]2)CC1	–	–	–	–	–	–
COc1cccc(-c2nnc(NC(=O)c3ccc4ncsc4c3)o2)c1	–	–	–	–	–	–
Cc1ccc(NC(=O)CN(C)C(=O)CCOc2cccc(C)c2)cc1	–	–	–	–	–	–
CC/C(=N\N=C1\SC(C)C(=O)N1Cc1ccco1)c1ccccc1 (stereo not drawn)	–	–	–	–	12	–
O=C1CSC(c2cccc([N+](=O)[O-])c2)N1c1ccccc1 (stereo not drawn)	-7.5	–	–	–	–	–
CCOc1ccc(-c2c(C(=O)N/N=C/c3ccoc3)nnn2-c2nonc2N)cc1	–	–	–	–	–	–
COc1ccc(CN(CCC(c2ccccc2)c2ccco2)C(=O)c2ccco2)cc1 (stereo not drawn)	-8.18	–	–	–	–	–
S=c1[nH]nc(Nc2ccc(Cl)cc2)s1	–	–	86	–	–	–
CCn1c(N)nc2ccccc21	–	–	–	–	–	–
Cc1ccc(OCCSc2nc(NC(C)C)nc(NC(C)C)n2)cc1	–	–	–	–	–	–
O=C(COC(=O)c1cccs1)NC1CCCC1	–	–	–	–	–	–
SMILES	RGS4 act	MrgX1 antag	PHOSPHO1 inh	RGS4 block	MrgX1 PAM	MrgX1 agonist
O=c1[nH]c(CN2CCc3ccccc32)nc2scc(-c3cccs3)c12	–	–	63.6	–	–	–
CCOc1ccc(N(CC(=O)NC2CCCC2)C(=O)CSc2nnc(COc3ccccc3)o2)cc1	–	–	–	–	–	–
CCCCNC(=O)c1sc(=S)n(-c2ccccc2OC)c1N	–	–	69	–	–	–
O=C(CSc1nnc(-c2cccnc2)n1Cc1ccco1)N1c2ccccc2Sc2ccccc21	·	-4.53	–	·	–	–
CC(C)(C)c1cc(C(=O)NCCN2CCCC2)cc(C(C)(C)C)c1	–	–	–	–	–	–
COC(=O)/C(=C(/F)SCC(C)=O)C(F)(F)F	–	–	–	–	–	–
O=C(Nc1ccccc1N1CCCCC1)c1ccc(-c2cccc(Cl)c2)o1	–	–	–	–	–	–
COC(=O)CN1C(=O)C2(C(C#N)=C(N)Oc3n[nH]c(-c4cccs4)c32)c2ccccc21 (stereo not drawn)	–	–	–	–	–	–

Screening data (PubChem BioAssay)
